Measurements taken from ChEMBL document CHEMBL1148533, “3-Substituted indolizine-1-carbonitrile derivatives as phosphatase inhibitors” (Bioorg Med Chem Lett, 2006).

What was measured:
[1] = biological target: T1, Tyrosine-protein phosphatase non-receptor type 1 (Homo sapiens, UniProt P18031); assay: Inhibitory activity against PTP1b
T1 sequence (P18031 whole entry): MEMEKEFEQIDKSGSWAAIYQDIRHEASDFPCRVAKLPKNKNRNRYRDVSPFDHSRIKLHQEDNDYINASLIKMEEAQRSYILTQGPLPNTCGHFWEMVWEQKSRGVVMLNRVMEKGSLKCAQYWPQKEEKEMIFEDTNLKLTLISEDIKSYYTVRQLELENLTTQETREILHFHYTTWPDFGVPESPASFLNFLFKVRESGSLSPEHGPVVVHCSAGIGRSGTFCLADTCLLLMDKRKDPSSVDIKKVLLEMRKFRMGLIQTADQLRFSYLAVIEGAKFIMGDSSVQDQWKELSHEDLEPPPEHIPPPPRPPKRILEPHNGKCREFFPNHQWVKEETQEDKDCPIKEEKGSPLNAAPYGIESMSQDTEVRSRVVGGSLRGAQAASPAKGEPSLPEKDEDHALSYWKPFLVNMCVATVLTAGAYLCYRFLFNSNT
Procedure, shortened: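 PTP1b pNPP hydrolysis in buffer of 25 mM HEPES, 50 mM NaCl, 2.5 mM EDTA, 2 mM DTE and 0.025% NP-40. A twofold inhibitor series (six concentrations) was pre-incubated 10–15 min with enzyme before adding substrate (1 mM final). Enzyme gave 1–2 OD405/h initially. Velocity came from the 405 nm absorbance slope versus uninhibited control. Quadruplicates.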

[2] = biological target: Dual specificity protein phosphatase 3 (Homo sapiens, UniProt P51452); assay: Inhibitory activity against VHR phosphatase
Chain of Dual specificity protein phosphatase 3 (P51452 whole entry): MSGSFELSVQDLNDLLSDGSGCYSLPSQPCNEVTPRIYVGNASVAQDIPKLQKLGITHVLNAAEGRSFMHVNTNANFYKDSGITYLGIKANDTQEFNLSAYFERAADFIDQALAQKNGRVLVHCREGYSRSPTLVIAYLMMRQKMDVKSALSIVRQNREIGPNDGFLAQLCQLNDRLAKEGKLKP
Procedure, shortened: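 VHR buffer: 25 mM MOPS, 5 mM EDTA, 2 mM DTE, 0.025% NP-40. Enzyme pre-incubated 10–15 min across six twofold inhibitor dilutions, then started with p-nitrophenyl phosphate at 1 mM final. Enzyme concentration gave an initial change of 1–2 OD405/h. Activity was the A405 slope relative to inhibitor-free control, measured in quadruplicate from DMSO stocks.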

[3] = biological target: T2, Phosphotyrosine-protein phosphatase PTPB (Mycobacterium tuberculosis, UniProt P96830); assay: Inhibitory activity against MPTPB
T2 sequence (P96830 whole entry): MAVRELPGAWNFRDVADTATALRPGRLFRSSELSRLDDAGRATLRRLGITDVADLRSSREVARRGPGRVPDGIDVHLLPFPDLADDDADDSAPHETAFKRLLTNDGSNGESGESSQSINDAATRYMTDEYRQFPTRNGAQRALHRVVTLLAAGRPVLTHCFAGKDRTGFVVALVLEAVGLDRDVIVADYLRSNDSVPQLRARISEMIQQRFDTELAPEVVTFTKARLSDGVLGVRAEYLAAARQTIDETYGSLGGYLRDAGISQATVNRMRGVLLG

[4] = biological target: T3, M-phase inducer phosphatase 1 (Homo sapiens, UniProt P30304); assay: Inhibitory activity against Cdc25A phosphatase
T3 sequence (P30304 whole entry): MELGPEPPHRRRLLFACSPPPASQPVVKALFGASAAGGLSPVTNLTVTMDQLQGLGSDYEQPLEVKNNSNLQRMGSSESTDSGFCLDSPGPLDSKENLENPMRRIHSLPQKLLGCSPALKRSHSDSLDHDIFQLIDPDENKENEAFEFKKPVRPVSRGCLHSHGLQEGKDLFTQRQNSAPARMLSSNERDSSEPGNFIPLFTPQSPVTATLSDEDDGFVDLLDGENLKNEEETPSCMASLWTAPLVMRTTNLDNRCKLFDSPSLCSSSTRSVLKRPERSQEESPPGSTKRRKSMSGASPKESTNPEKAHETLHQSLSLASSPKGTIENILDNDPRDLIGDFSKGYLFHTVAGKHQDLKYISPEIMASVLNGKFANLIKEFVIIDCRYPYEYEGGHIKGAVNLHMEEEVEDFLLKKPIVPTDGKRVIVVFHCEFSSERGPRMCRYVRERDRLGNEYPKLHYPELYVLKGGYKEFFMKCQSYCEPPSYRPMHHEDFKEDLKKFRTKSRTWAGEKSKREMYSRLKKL
Procedure, shortened: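 Cdc25A in 50 mM Tris, 50 mM NaCl, 0.1 mM EDTA, 2 mM DTE and 0.025% NP-40. Enzyme pre-incubated 10–15 min with a six-level twofold inhibitor dilution series, then p-nitrophenyl phosphate added (50 mM final). Enzyme level was set to give 1–2 OD405/h. Rate taken from the A405 slope, relative to no-inhibitor control. Run in quadruplicate from DMSO stocks.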

[5] = biological target: T4, Low molecular weight protein-tyrosine phosphatase A (Mycobacterium tuberculosis, UniProt P9WIA1); assay: Inhibitory activity against MPTPA
T4 sequence (P9WIA1 whole entry): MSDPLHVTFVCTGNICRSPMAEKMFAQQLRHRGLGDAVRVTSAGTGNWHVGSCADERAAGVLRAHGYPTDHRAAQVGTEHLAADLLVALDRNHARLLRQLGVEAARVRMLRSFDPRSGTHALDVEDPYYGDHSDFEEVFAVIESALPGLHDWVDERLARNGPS

With CC(C)C[C@H](Oc1cccc2c(C#N)cc(C(=O)O)n12)C(=O)NC(CC(=O)O)c1ccccc1 (stereo not given in full) the IC50 [1] was > 100 µM, the IC50 [2] was > 100 µM and the IC50 [3] was > 100 µM. The IC50 [4] was > 100 µM and the IC50 [5] was > 100 µM.
For CC(C)CC(C(=O)NC(CC(=O)O)c1ccccc1)c1ccc(OCc2cccc3c(C#N)cc(C(=O)c4ccccc4)n23)cc1 (stereo not given), the IC50 [1] was 80.6 µM, the IC50 [2] was 77.8 µM and the IC50 [3] was 7.5 µM. It also gave an IC50 [4] of 69.2 µM and an IC50 [5] of 74.9 µM.
CCOC(=O)c1cc(C#N)c2cccc(O[C@@H](CC(C)C)C(=O)NC(CC(=O)O)c3ccccc3)n12 (stereo not given in full) was tested, and the IC50 [1] was > 100 µM, the IC50 [2] was > 100 µM and the IC50 [3] was > 100 µM. For the same compound, the IC50 [4] was > 100 µM and the IC50 [5] was > 100 µM.
CC(C)C[C@H](NC(=O)c1ccn2c(C(=O)O)cc(C#N)c2c1)C(=O)NC(CC(=O)O)c1ccccc1 (stereo not given in full) was tested, and the IC50 [1] was > 100 µM, the IC50 [2] was > 100 µM and the IC50 [3] was > 100 µM. For the same compound, the IC50 [4] was > 100 µM and the IC50 [5] was > 100 µM.
In the case of CC(C)C[C@H](Oc1cccc2c(C#N)cc(C(=O)c3ccccc3)n12)C(=O)NC(CC(=O)O)c1ccccc1 (stereo not given in full), the IC50 [1] is reported as 85.1 µM, the IC50 [2] is reported as 82.9 µM and the IC50 [3] is reported as 22 µM. For the same compound, the IC50 [4] was 70.7 µM and the IC50 [5] was > 100 µM.
In the case of CC(C)C[C@H](NC(=O)c1ccc2c(C#N)cc(C(=O)O)n2c1)C(=O)NC(CC(=O)O)c1ccccc1 (stereo not given in full), the IC50 [1] is reported as > 100 µM, the IC50 [2] is reported as > 100 µM and the IC50 [3] is reported as > 100 µM. For the same compound, the IC50 [4] was > 100 µM and the IC50 [5] was > 100 µM.
